≈ marks a conversion by molar mass, not a printed value.
What was measured:
[1] = system: methicillin-resistant Staphylococcus aureus (MRSA USA300); assay: MIC by broth microdilution; assay type: cell-based; settings: MRSA|USA300, read-out: MIC S. aureus USA300
Outline: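 MRSA USA300 was grown overnight at 37 °C on tryptone soy agar, adjusted to 0.5 McFarland, then diluted in cation-adjusted Mueller-Hinton broth to ∼5 × 10^5 CFU ml−1. […] Plates were incubated aerobically at 37 °C for 18–20 h, following CLSI broth microdilution.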

[2] = system: Acinetobacter baumannii AB5075; assay: MIC by broth microdilution; assay type: cell-based; settings: AB5075, read-out: MIC A. baumannii AB5075, broth microdilution, 37 °C, 18–20 hours
MTT cytotoxicity assay = assay type: cell-based; settings: human, HEK293 cells (human embryonic kidney cell line)
MRSA USA300 biofilms = assay: Disruption of mature MRSA biofilms; assay type: cell-based, Staphylococcus aureus; settings: at 4× MIC
erythrocytes = assay: Hemolysis; assay type: cell-based; settings: LC lytic concentration 30%

Compound | MIC [1] | MIC [2] | IC50 (MTT cytotoxicity assay) | percentage of biofilm disruption relative to untreated controls (MRSA USA300 biofilms) | Hemolysis LC (erythrocytes)
CN[C@H](CC(C)C)C(=O)N[C@H]1C(=O)N[C@@H](CC(N)=O)C(=O)N[C@H]2C(=O)N[C@H]3C(=O)N[C@H](C(=O)N[C@H](C(=O)O)c4cc(O)cc(O)c4-c4cc3ccc4O)[C@H](O)c3ccc(c(Cl)c3)Oc3cc2cc(c3O[C@@H]2O[C@H](CO)[C@@H](O)[C@H](O)[C@H]2O[C@H]2C[C@](C)(N)[C@H](O)[C@H](C)O2)Oc2ccc(cc2Cl)[C@H]1O [Vancomycin, reference compound] | 1 µg/mL (≈ 0.69 µM) |  |  |  | 
CCCCCCCCNS(=O)(=O)c1ccc(-n2nnc(C(C)=NNC(=N)N)c2C)cc1 [Compound 22, 2-(1-(5-Methyl-1-(4-(N-octylsulfamoyl)phenyl)-1H-1,2,3-triazol-4-yl)ethylidene)hydrazine-1-carboximidamide] | 64 µg/mL (≈ 143 µM) | 64 µg/mL (≈ 143 µM) |  |  | 
CCCCCCNS(=O)(=O)c1ccc(-n2nnc(C(C)=NNC(=N)N)c2C)cc1 [Compound 20, 2-(1-(1-(4-(N-Hexylsulfamoyl)phenyl)-5-methyl-1H-1,2,3-triazol-4-yl)ethylidene)hydrazine-1-carboximidamide] | 16 µg/mL (≈ 38 µM) | 16 µg/mL (≈ 38 µM) |  |  | 
CCCCNS(=O)(=O)c1ccc(-n2nnc(C(C)=NNC(=N)N)c2C)cc1 [Compound 18, 2-(1-(1-(4-(N-Butylsulfamoyl)phenyl)-5-methyl-1H-1,2,3-triazol-4-yl)ethylidene)hydrazine-1-carboximidamide] | > 64 µg/mL | > 64 µg/mL |  |  | 
CCCCCCCCCNS(=O)(=O)c1ccc(-n2nnc(C(C)=NNC(=N)N)c2C)cc1 [Compound 23, 2-(1-(5-Methyl-1-(4-(N-nonylsulfamoyl)phenyl)-1H-1,2,3-triazol-4-yl)ethylidene)hydrazine-1-carboximidamide] |  | 64 µg/mL (≈ 138 µM) | 52.4 µM | 70–80% | >10 mg/mL
CCNS(=O)(=O)c1ccc(-n2nnc(C(C)=NNC(=N)N)c2C)cc1 [Compound 17, 2-(1-(1-(4-(N-Ethylsulfamoyl)phenyl)-5-methyl-1H-1,2,3-triazol-4-yl)ethylidene)hydrazine-1-carboximidamide] | > 64 µg/mL | > 64 µg/mL |  |  | 

Source: article PMC12171725 (RSC Advances, 2025)
